Screens (PubChem BioAssay)
Sampled rows, rich in hits. Any-hit rate of the full collection: about 3.2%.
MEKK2 mut-MEK5 = MEK5 binding signal on mutant MEKK2 PB1, primary screen, biochemical, multiplex bead flow cytometry, Alexa488-MEK5; Alexa488-MEK5 binding to MEKK2 mutant; percent response, % at 10 µM; 290,000 compounds, 0.35% hits; AID 1530, 2009; in the data active means percent response above about 24%, passing the limit was not always enough
DSG3 Ab inh = inhibitors of pemphigus antibody binding to DSG3, primary screen, biochemical, bead-based, flow cytometry, scFv-GFP; Desmoglein-3 (Homo sapiens), P32926; DSG3-coupled beads, scFv-anti-DSG3-GFP binding; hits give low values; binding (percent of control), % at 10 µM; 310,000 compounds, 0.48% hits; AID 588358, 2011;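 active means binding more than 3 SD below its plate's average and above zero; inconclusive means below that plate limit but binding exactly zero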;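 further: hits lower antibody fragment binding to DSG3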
UBC13 polyUb = UBC13 polyubiquitin chain formation inhibitors, primary screen, biochemical, TR-FRET, uHTS | inhibition, % at 20 µM | 330,000 compounds, 0.47% hits | AID 485273, 2010; in the data active means inhibition above about 45%, passing the limit was not always enough; inconclusive means no clear call, values can overlap the other calls
Target sequence (P61088 whole entry, looked up): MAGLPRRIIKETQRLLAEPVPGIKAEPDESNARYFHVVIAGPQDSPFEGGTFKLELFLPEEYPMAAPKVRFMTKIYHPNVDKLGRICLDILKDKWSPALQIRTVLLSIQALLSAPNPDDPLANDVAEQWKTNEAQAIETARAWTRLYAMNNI
MEKK3 PB1 HTS = modulators of MEKK3-MEK5 PB1 binding, primary screen, biochemical, wildtype MEKK3, multiplex bead flow cytometry, Alexa488-MEK5; Mitogen-activated protein kinase kinase kinase 3 (Homo sapiens), Q99759; bead-based flow cytometry, Alexa488-MEK5 binding to MEKK3; actives lie on both sides; 0 = blocked by unlabeled MEK5, 100 = vehicle; binding response (% of control), % at 10 µM; 290,000 compounds, 1.4% hits;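 active means binding response more than 3 SD above or below the average of its plate-row segment, actives on both sides; inconclusive means wells at one plate position flagged as instrument error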;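 further: Alexa488 bead fluorescence after subtracting the streptavidin-only scavenger bead signal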
Target sequence (Q99759 whole entry, looked up): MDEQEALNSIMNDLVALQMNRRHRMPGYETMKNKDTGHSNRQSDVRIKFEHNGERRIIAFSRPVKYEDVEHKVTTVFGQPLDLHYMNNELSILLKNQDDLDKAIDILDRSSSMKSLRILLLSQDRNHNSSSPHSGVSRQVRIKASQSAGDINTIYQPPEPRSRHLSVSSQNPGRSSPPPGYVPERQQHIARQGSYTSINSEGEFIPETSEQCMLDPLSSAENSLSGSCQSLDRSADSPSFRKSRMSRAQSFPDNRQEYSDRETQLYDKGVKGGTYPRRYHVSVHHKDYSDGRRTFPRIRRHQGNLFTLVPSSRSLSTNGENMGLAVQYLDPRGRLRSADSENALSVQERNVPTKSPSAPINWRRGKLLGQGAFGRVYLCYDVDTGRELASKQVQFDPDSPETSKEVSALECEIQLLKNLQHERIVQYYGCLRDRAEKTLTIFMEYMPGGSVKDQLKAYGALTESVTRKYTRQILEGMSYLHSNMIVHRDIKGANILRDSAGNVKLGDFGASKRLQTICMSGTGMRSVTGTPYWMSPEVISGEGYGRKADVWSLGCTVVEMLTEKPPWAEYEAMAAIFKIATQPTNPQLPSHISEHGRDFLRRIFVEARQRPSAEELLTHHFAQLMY
MEKK2 WT-MEK5 = modulators of MEK5 binding to wildtype MEKK2, primary screen, biochemical, multiplex bead flow cytometry, Alexa488-MEK5. Mitogen-activated protein kinase kinase kinase 2 (Homo sapiens), Q9Y2U5. Alexa488-MEK5 binding to MEKK2 WT; actives lie on both sides. binding response (% of control), % at 10 µM. 290,000 compounds, 1.1% hits. AID 1531, 2009; in the data active means binding response below about 67% or above about 130%; inconclusive means no clear call, values can overlap the other calls; inactive means in between
Apaf-1 inh = inhibitors of human Apaf-1 apoptosome, primary screen, biochemical, DEVD-Rh110 fluorescence, uHTS; reconstituted apoptosome caspase-3 activity; inhibition, % at 20 µM; 330,000 compounds, 0.71% hits; AID 489030, 2010; active means inhibition of at least 40% at 20 µM;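 further: plate controls were DMSO wells for no effect and DEVD-CHO caspase inhibitor wells for full effect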
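Material: reconstituted apoptosome with Apaf-1, cytochrome c, caspase-9, procaspase-3, dATP. Technique: Rh110 fluorescence intensity. Buffer or medium: pH 7.5 Hepes buffer with CHAPS, BSA, DTT. Times: 30 min plus 50 min, RT.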
MEKK2wt confirm = modulators of MEK5 binding to wildtype MEKK2, confirmation, biochemical, single concentration, multiplex bead flow cytometry. shares compounds with MEKK3 PB1 HTS. Alexa488-MEK5 binding to MEKK2 WT; actives lie on both sides. binding response (% of control), % at 10 µM. 5,900 compounds, 2.4% hits; in the data active means binding response below about 16% or above about 210%; inactive means in between
MEKK2mut confirm = mutant MEKK2 PB1-MEK5 binding signal retest – biochemical, single concentration, multiplex bead flow cytometry, confirmation. shares compounds with MEKK3 PB1 HTS. Alexa488-MEK5 binding to MEKK2 mutant. percent response, % at 10 µM. 5,900 compounds, 2% hits. AID 1893, 2009; in the data active means percent response mostly above about 71%, no sharp cut-off; inactive means mostly below about 38%;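 further: higher means compound restores mutant binding toward wildtype level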
MEKK3 confirm = MEKK3 wild-type PB1 binding to MEK5, inhibitors, confirmation, biochemical, bead multiplex flow cytometry, single concentration, wildtype; shares compounds with MEKK3 PB1 HTS; Alexa488-MEK5 binding to MEKK3; hits give low values; binding response (% of control), % at 10 µM; 5,900 compounds, 1.8% hits;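 active means binding response below 72% of control, or above a set upper limit, though filed actives all read lower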;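 further: 100% = DMSO only wells and 0% = binding blocked by excess unlabeled MEK5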
* marks the source's active call; other numbers are inactive results; [ ] = remark or other dose.

Screening Cc1n[nH]c(C)c1N1C(=O)c2cccc3c(N4CCCCCC4)ccc(c23)C1=O returned MEKK2 mut-MEK5 40.0*, DSG3 Ab inh 195.4, UBC13 polyUb -226.3, MEKK3 PB1 HTS 113.0, MEKK2 WT-MEK5 67.0*[inhibitor], Apaf-1 inh 6.8, MEKK2wt confirm 91.0, MEKK2mut confirm -7.0 and MEKK3 confirm 96.0.
`Cc1csc2sc(-c3ccnc(SCC(=O)NCc4ccccc4)n3)c(C)c12` gave MEKK2 mut-MEK5 27.0, DSG3 Ab inh 99.4, UBC13 polyUb -10.8, MEKK3 PB1 HTS 130.0*, MEKK2 WT-MEK5 112.0, Apaf-1 inh 6.2, MEKK2wt confirm 103.0, MEKK2mut confirm -2.0 and MEKK3 confirm 102.0.
`SC(COCc1ccccc1)CN1CCN(Cc2ccc3c(c2)OCO3)CC1` (stereo unspecified) gave MEKK2 mut-MEK5 42.0, DSG3 Ab inh 85.6, UBC13 polyUb -2.7, MEKK3 PB1 HTS 108.0, MEKK2 WT-MEK5 142.0*, Apaf-1 inh 19.9, MEKK2wt confirm 168.0, MEKK2mut confirm 31.0 and MEKK3 confirm 107.0.
`COc1ccccc1CNC(=O)CSc1nnc2c(Cl)cc(C(F)(F)F)cn12` gave MEKK2 mut-MEK5 1.0, DSG3 Ab inh 97.4, UBC13 polyUb -7.6, MEKK3 PB1 HTS 137.0*, MEKK2 WT-MEK5 109.0, Apaf-1 inh 10.0, MEKK2wt confirm 109.0, MEKK2mut confirm 5.0 and MEKK3 confirm 109.0.
Cc1cc(Br)ccc1NC(=O)CSCc1c(C)noc1C was read as UBC13 polyUb 14.0 and Apaf-1 inh -0.2.
O=C(CC1CCCCC1)NCc1ccccn1 was read as MEKK2 mut-MEK5 6.0, DSG3 Ab inh 104.5, UBC13 polyUb 2.8, MEKK3 PB1 HTS 122.0*, MEKK2 WT-MEK5 122.0, Apaf-1 inh -2.2, MEKK2wt confirm 120.0, MEKK2mut confirm 15.0 and MEKK3 confirm 103.0.
For CC(C)CCOc1ccc(C(=O)NN2C(=O)NC3(CCCCC3)C2=O)cc1 the results were DSG3 Ab inh 99.1, UBC13 polyUb -0.3 and Apaf-1 inh 3.6.
`Cc1ccc(NC(=O)CSc2nc3ccccc3c(=O)n2CCCN2CCCCC2)cc1C` gave MEKK2 mut-MEK5 4.0, DSG3 Ab inh 104.0, UBC13 polyUb 18.9, MEKK3 PB1 HTS 101.0, MEKK2 WT-MEK5 149.0*, Apaf-1 inh 54.9*, MEKK2wt confirm 142.0, MEKK2mut confirm 22.0 and MEKK3 confirm 108.0.
For C[C@@H]1O[C@@H](O[C@@H]2C(=O)c3c(O)cc(O)cc3O[C@H]2c2ccc(O)c(O)c2)[C@H](O)[C@H](O)[C@H]1O the results were DSG3 Ab inh 98.3, UBC13 polyUb 15.4 and Apaf-1 inh -1.4.
Cc1ccc(C2(C)NC(=O)N(CC(=O)NC(=O)NC(C)C)C2=O)cc1 (stereo unspecified) was read as MEKK2 mut-MEK5 6.0, DSG3 Ab inh 94.2, UBC13 polyUb 2.4, MEKK3 PB1 HTS 108.0, MEKK2 WT-MEK5 107.0 and Apaf-1 inh 0.5.
Screening Cc1cccc(NC(=O)c2ccc(S(=O)(=O)N3CCCCC3)cc2)c1 returned MEKK2 mut-MEK5 0.0, DSG3 Ab inh 95.7, UBC13 polyUb -3.5, MEKK3 PB1 HTS 93.0, MEKK2 WT-MEK5 95.0 and Apaf-1 inh 14.0.
COc1cc2c(C(=O)NCCCN3CCN(c4cccc(Cl)c4)CC3)cn(C)c(=O)c2cc1OC was read as MEKK2 mut-MEK5 13.0, DSG3 Ab inh 97.1, UBC13 polyUb 3.3, MEKK3 PB1 HTS 127.0*, MEKK2 WT-MEK5 146.0*, Apaf-1 inh 3.9, MEKK2wt confirm 123.0, MEKK2mut confirm 17.0 and MEKK3 confirm 105.0.
`Cc1cc2ccccc2n1CCNC(=O)C1CCCC1` gave DSG3 Ab inh 190.4, UBC13 polyUb -1.4 and Apaf-1 inh 6.0.
O=C1NN=C(c2ccccc2)C1Cc1ccccc1 (stereo unspecified) was read as DSG3 Ab inh 99.9.
For FC(F)(F)c1cc(-c2ccco2)nc(NCc2cccs2)n1 the results were MEKK2 mut-MEK5 5.0, UBC13 polyUb -10.7, MEKK3 PB1 HTS 122.0*, MEKK2 WT-MEK5 106.0, Apaf-1 inh 11.3, MEKK2wt confirm 93.0, MEKK2mut confirm -2.0 and MEKK3 confirm 94.0.
`CN(C)CCNc1ncnc2c1sc1nc(N3CCOCC3)c3c(c12)CC(C)(C)SC3` gave MEKK2 mut-MEK5 14.0, DSG3 Ab inh 98.5, UBC13 polyUb 32.7, MEKK3 PB1 HTS 105.0, MEKK2 WT-MEK5 141.0*, Apaf-1 inh 7.8, MEKK2wt confirm 141.0, MEKK2mut confirm 20.0 and MEKK3 confirm 107.0.
For CC(C)CN(C(=O)Cn1c(C(F)(F)F)nc2ccccc21)c1c(N)n(Cc2ccccc2)c(=O)[nH]c1=O the results were DSG3 Ab inh 111.4.
For Cc1ccc(C)c(N2CCN(C(=O)c3ccc(CSc4nc5ccncc5[nH]4)cc3)CC2)c1 the results were MEKK2 mut-MEK5 -13.0, DSG3 Ab inh 107.2, UBC13 polyUb 14.8, MEKK3 PB1 HTS 1.0*[inhibitor], MEKK2 WT-MEK5 2.0*[inhibitor], Apaf-1 inh 16.2, MEKK2wt confirm 102.0, MEKK2mut confirm 4.0 and MEKK3 confirm 101.0.
For NC(=O)CCC(NC(=O)OCc1ccccc1)C(=O)OCC(=O)c1ccccc1 (stereo unspecified) the results were DSG3 Ab inh 100.6.
O=C(CCc1ccccc1)NNC(=O)c1ccncc1 was read as DSG3 Ab inh 96.3, UBC13 polyUb 5.5 and Apaf-1 inh -7.1.
For Cc1cc(C)cc(NC(=O)[C@H](Cc2c[nH]c3ccccc23)NC(=O)[C@@H]2Cc3ccccc3CN2)c1 the results were MEKK2 mut-MEK5 -1.0, UBC13 polyUb 13.1, MEKK3 PB1 HTS 96.0, MEKK2 WT-MEK5 99.0 and Apaf-1 inh 17.0.
Screening Cc1ccc(NC(=O)c2ccc3c(c2)N(CC(=O)NC(C)C)C(=O)C(C)(C)O3)cc1 returned MEKK2 mut-MEK5 3.0, DSG3 Ab inh 123.6, UBC13 polyUb 5.2, MEKK3 PB1 HTS 100.0, MEKK2 WT-MEK5 100.0 and Apaf-1 inh 2.4.
